Experimental data: ChEMBL document CHEMBL1140048, “NO-donors. Part 17: Synthesis and antimicrobial activity of novel ketoconazole-NO-donor hybrid compounds” (Bioorg Med Chem, 2008)
≈ marks a conversion by molar mass, not a printed value.

How the values were obtained:
Penicillium chrysogenum [1] = experiment: Antifungal activity against Penicillium notatum after 24 hrs by broth microdilution method; type: functional
Outline: (§1)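 Broth microdilution per NCCLS in RPMI 1640 (L-glutamine, MOPS, no bicarbonate). An 8 mM stock in DMSO/methanol 1:10 is serially diluted twofold; NONOate salts go through 0.1 M NaOH, with only the last step in medium. Inoculum is 6×10^3 CFU/mL final. A. fumigatus and A. terreus are incubated 24 h at 37 °C; others at 30 °C. MIC is the lowest dilution without visible growth, read nephelometrically.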

Aspergillus fumigatus [2] = experiment: Antifungal activity against Aspergillus fumigatus after 24 hrs by broth microdilution method; type: functional; outline: as §1
Nakaseomyces glabratus [3] = experiment: Antifungal activity against Candida glabrata after 24 hrs by broth microdilution method; type: functional; outline: as §1
Aspergillus niger [4] = experiment: Antifungal activity against Aspergillus niger after 24 hrs by broth microdilution method; type: functional; outline: as §1
Aspergillus terreus [5] = experiment: Antifungal activity against Aspergillus terreus after 24 hrs by broth microdilution method; type: functional; outline: as §1
Candida albicans [6] = experiment: Antifungal activity against Candida albicans after 24 hrs by broth microdilution method; type: functional; outline: as §1
[7] = tested on: Sporobolomyces salmonicolor; experiment: Antifungal activity against Sporobolomyces salmonicolor after 24 hrs by broth microdilution method; type: functional; outline: as §1
Fusarium oxysporum [8] = experiment: Antifungal activity against Fusarium oxysporum after 24 hrs by agar diffusion method
Penicillium chrysogenum [9] = experiment: Ratio of MIC for drug to ketoconazole against Penicillium notatum; type: functional
Outline: (§2)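 FIC is calculated as the MIC of the test compound divided by the MIC of ketoconazole. Both MICs come from 24 h NCCLS broth microdilution in RPMI 1640/MOPS, starting from an 8 mM stock in twofold dilutions, at 6×10^3 CFU/mL. Incubation is at 37 °C for A. fumigatus and A. terreus and at 30 °C for the other strains.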

Aspergillus terreus [10] = experiment: Ratio of MIC for drug to ketoconazole against Aspergillus terreus; type: functional; outline: as §2
Candida albicans [11] = experiment: Ratio of MIC for drug to ketoconazole against Candida albicans; type: functional; outline: as §2
Fusarium oxysporum [12] = experiment: Ratio of MIC for drug to ketoconazole against Fusarium oxysporum; type: functional
Aspergillus niger [13] = experiment: Ratio of MIC for drug to ketoconazole against Aspergillus niger; type: functional; outline: as §2
[14] = tested on: Sporobolomyces salmonicolor; experiment: Ratio of MIC for drug to ketoconazole against Sporobolomyces salmonicolor; type: functional; outline: as §2
Aspergillus fumigatus [15] = experiment: Ratio of MIC for drug to ketoconazole against Aspergillus fumigatus; type: functional; outline: as §2
Nakaseomyces glabratus [16] = experiment: Ratio of MIC for drug to ketoconazole against Candida glabrata; type: functional; outline: as §2
Candida = experiment: Antifungal activity against Candida sp. by microdilution assay; type: functional
Outline: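 Broth microdilution per NCCLS guidelines in RPMI 1640 (L-glutamine, MOPS, no bicarbonate). An 8 mM stock in DMSO/methanol (1:10) was serially diluted twofold in medium; NONOate sodium salts were diluted in 0.1 M NaOH, with only the final step in medium, used at once. Final inoculum 6×10^3 CFU/mL, 30 °C, 24 h. MIC read nephelometrically as the lowest dilution with no visible growth.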

Compound	MIC (Penicillium chrysogenum [1])	MIC (Aspergillus fumigatus [2])	MIC (Nakaseomyces glabratus [3])	MIC (Aspergillus niger [4])	MIC (Aspergillus terreus [5])	MIC (Candida albicans [6])	MIC [7]	MIC (Fusarium oxysporum [8])	Ratio (Penicillium chrysogenum [9])	Ratio (Aspergillus terreus [10])	Ratio (Candida albicans [11])	Ratio (Fusarium oxysporum [12])	Ratio (Aspergillus niger [13])	Ratio [14]	Ratio (Aspergillus fumigatus [15])	Ratio (Nakaseomyces glabratus [16])	MIC (Candida)
CC(=O)N1CCN(c2ccc(OCC3COC(Cn4ccnc4)(c4ccc(Cl)cc4Cl)O3)cc2)CC1 (stereo unspecified) [KETOCONAZOLE]	8 µM (≈ 4.25 µg/mL)	62.5 µM (≈ 33.2 µg/mL)	12.5 µM (≈ 6.64 µg/mL)	62.5 µM (≈ 33.2 µg/mL)	31.2 µM (≈ 16.6 µg/mL)	25 µM (≈ 13.3 µg/mL)	1.56 µM (≈ 0.829 µg/mL)	500 µM (≈ 266 µg/mL)									
CCO/N=[N+](\[O-])N1CCN(c2ccccc2)CC1	> 2000 µM	> 2000 µM	> 2000 µM	> 2000 µM	> 2000 µM	> 2000 µM	> 2000 µM	> 2000 µM									
O=[N+]([O-])OCCN1CCN(c2ccc(OC[C@H]3CO[C@](Cn4ccnc4)(c4ccc(Cl)cc4Cl)O3)cc2)CC1	62.5 µM (≈ 36.2 µg/mL)	1000 µM (≈ 578 µg/mL)	6.25 µM (≈ 3.62 µg/mL)	250 µM (≈ 145 µg/mL)	1000 µM (≈ 578 µg/mL)	12.5 µM (≈ 7.23 µg/mL)	15.6 µM (≈ 9.02 µg/mL)	1000 µM (≈ 578 µg/mL)	7.81	32	0.5	2	4	10	16	0.5	
O=C(CO/N=[N+](\[O-])N1CCCC1)N1CCN(c2ccc(OC[C@H]3CO[C@](Cn4ccnc4)(c4ccc(Cl)cc4Cl)O3)cc2)CC1	8 µM (≈ 5.28 µg/mL)	125 µM (≈ 82.6 µg/mL)	12.5 µM (≈ 8.26 µg/mL)	62.5 µM (≈ 41.3 µg/mL)	62.5 µM (≈ 41.3 µg/mL)	25 µM (≈ 16.5 µg/mL)	2 µM (≈ 1.32 µg/mL)	1000 µM (≈ 661 µg/mL)	1	2	1	2	1	1.3	2	1	
COCO/N=[N+](\[O-])N1CCN(c2ccccc2)CC1	> 2000 µM	> 2000 µM	> 2000 µM	> 2000 µM	> 2000 µM	> 2000 µM	> 2000 µM	> 2000 µM									
c1ccc(N2CCNCC2)cc1 [PHENYLPIPERAZINE]	> 2000 µM	> 2000 µM	> 2000 µM	> 2000 µM	> 2000 µM	> 2000 µM	> 2000 µM	> 2000 µM									
COCO/N=[N+](\[O-])N1CCN(c2ccc(OC[C@H]3CO[C@](Cn4ccnc4)(c4ccc(Cl)cc4Cl)O3)cc2)CC1	1.56 µM (≈ 0.926 µg/mL)	8 µM (≈ 4.75 µg/mL)	3.13 µM (≈ 1.86 µg/mL)	4 µM (≈ 2.37 µg/mL)	8 µM (≈ 4.75 µg/mL)	25 µM (≈ 14.8 µg/mL)	2 µM (≈ 1.19 µg/mL)	250 µM (≈ 148 µg/mL)	0.2	0.26	1	0.5	0.06	1.3	0.13	0.25	
NCCCN(CCCN)N(O)N=O																	5000 µg/mL (≈ 26.1 mM)
O=[N+]([O-])OCCN1CCN(c2ccccc2)CC1	> 2000 µM	> 2000 µM	> 2000 µM	> 2000 µM	> 2000 µM	> 2000 µM	> 2000 µM	> 2000 µM									
O=C(CO[N+](=O)[O-])N1CCN(c2ccc(OC[C@H]3CO[C@](Cn4ccnc4)(c4ccc(Cl)cc4Cl)O3)cc2)CC1	2.5 µM (≈ 1.48 µg/mL)	25 µM (≈ 14.8 µg/mL)	1.56 µM (≈ 0.924 µg/mL)	12.5 µM (≈ 7.41 µg/mL)	12.5 µM (≈ 7.41 µg/mL)	25 µM (≈ 14.8 µg/mL)	0.16 µM (≈ 0.0948 µg/mL)	100 µM (≈ 59.2 µg/mL)	0.31	0.4	1	0.2	0.2	0.1	0.4	0.12	
Clc1ccc([C@@]2(Cn3ccnc3)OC[C@H](COc3ccc(N4CCNCC4)cc3)O2)c(Cl)c1	250 µM (≈ 122 µg/mL)	2000 µM (≈ 979 µg/mL)	50 µM (≈ 24.5 µg/mL)	2000 µM (≈ 979 µg/mL)	2000 µM (≈ 979 µg/mL)	25 µM (≈ 12.2 µg/mL)	25 µM (≈ 12.2 µg/mL)	2000 µM (≈ 979 µg/mL)	31.25	64	1	4	32	16	32	4	
CC(C)(CO[N+](=O)[O-])C(=O)N1CCN(c2ccccc2)CC1	> 2000 µM	> 2000 µM	> 2000 µM	> 2000 µM	> 2000 µM	> 2000 µM	> 2000 µM	> 2000 µM									
CCO/N=[N+](\[O-])N1CCN(c2ccc(OC[C@H]3CO[C@](Cn4ccnc4)(c4ccc(Cl)cc4Cl)O3)cc2)CC1	1.25 µM (≈ 0.722 µg/mL)	12.5 µM (≈ 7.22 µg/mL)	3.13 µM (≈ 1.81 µg/mL)	1.56 µM (≈ 0.901 µg/mL)	3.13 µM (≈ 1.81 µg/mL)	50 µM (≈ 28.9 µg/mL)	0.16 µM (≈ 0.0924 µg/mL)	50 µM (≈ 28.9 µg/mL)	0.16	0.1	2	0.1	0.025	0.1	0.2	0.25	
[O-]/[N+](=N\O)N1CCN(c2ccccc2)CC1	> 2000 µM	> 2000 µM	> 2000 µM	> 2000 µM	> 2000 µM	> 2000 µM	> 2000 µM	> 2000 µM									
O=C(CO[N+](=O)[O-])N1CCN(c2ccccc2)CC1	> 2000 µM	> 2000 µM	> 2000 µM	> 2000 µM	> 2000 µM	> 2000 µM	> 2000 µM	> 2000 µM									
NCCN(CCN)/[N+]([O-])=N/O																	2000 µg/mL (≈ 12.3 mM)
O=C(CO/N=[N+](\[O-])N1CCCC1)N1CCN(c2ccccc2)CC1	> 2000 µM	> 2000 µM	> 2000 µM	> 2000 µM	> 2000 µM	> 2000 µM	> 2000 µM	> 2000 µM									
CC(C)(CO[N+](=O)[O-])C(=O)N1CCN(c2ccc(OC[C@H]3CO[C@](Cn4ccnc4)(c4ccc(Cl)cc4Cl)O3)cc2)CC1	8 µM (≈ 5.08 µg/mL)	3.13 µM (≈ 1.99 µg/mL)	3.13 µM (≈ 1.99 µg/mL)	1.56 µM (≈ 0.99 µg/mL)	1.56 µM (≈ 0.99 µg/mL)	6.25 µM (≈ 3.97 µg/mL)	0.6 µM (≈ 0.381 µg/mL)	25 µM (≈ 15.9 µg/mL)	1	0.05	0.25	0.05	0.025	0.38	0.05	0.25	
